Experimental data taken from ChEMBL document CHEMBL4340532, “Design, synthesis, and biological evaluation of novel 2'-deoxy-2'-fluoro-2'-C-methyl 8-azanebularine derivatives as potent anti-HBV agents” (Bioorg Med Chem Lett, 2019).

How the values were obtained:
[1] = tested on: Hepatitis B virus; test: (§1) Antiviral activity against lamivudine-resistant Hepatitis B virus harboring L180M/M204V mutant infected in human HepG2.2.15 cells assessed as inhibition of extracellular HBV DNA replication at 20 uM supplemented with fresh medium containing compound every 3 days for 9 days measured post-last dose by FQ-PCR analysis relative to control; format: functional
In short: (§2)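 Lamivudine-resistant cell line transfected with the L180M/M204V mutant, exposed to 10, 20 or 40 µM for 3, 6 or 9 days. Intracellular and extracellular HBV DNA levels measured.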

[2] = tested on: Hepatitis B virus; test: Antiviral activity against Hepatitis B virus infected in human HepG2.2.15 cells assessed as inhibition of intracellular HBV DNA replication at 10 uM supplemented with fresh medium containing compound every 3 days for 9 days measured post-last dose by FQ-PCR analysis relative to control; format: functional
In short: (§3)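 HepG2.2.15 cultures were treated at 10, 20 or 40 µM for 3, 6 and 9 days. Both intracellular and extracellular HBV DNA levels were then determined and compared with untreated cells.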

[3] = tested on: Hepatitis B virus; test: as §1, with “of intracellular” for “of extracellular”, “at 40” for “at 20”; format: functional; in short: as §2
[4] = tested on: Hepatitis B virus; test: (§4) Antiviral activity against Hepatitis B virus infected in human HepG2.2.15 cells assessed as inhibition of intracellular HBV DNA replication at 10 uM supplemented with fresh medium containing compound every 3 days for 6 days measured post-last dose by FQ-PCR analysis relative to control; format: functional; in short: as §3
[5] = tested on: Hepatitis B virus; test: Antiviral activity against lamivudine-resistant Hepatitis B virus harboring L180M/M204V mutant infected in human HepG2.2.15 cells assessed as inhibition of intracellular HBV DNA replication at 40 uM measured on day 3 by FQ-PCR analysis relative to control; format: functional; details: HepG2.2.15, 72 h; in short: as §2
[6] = tested on: Hepatitis B virus; test: Antiviral activity against Hepatitis B virus infected in human HepG2.2.15 cells assessed as inhibition of extracellular HBV DNA replication at 20 uM measured on day 3 by FQ-PCR analysis relative to control; format: functional; details: HepG2.2.15, 72 h; in short: as §3
[7] = tested on: Hepatitis B virus; test: as §1, with “of intracellular” for “of extracellular”, “at 40” for “at 20”, “for 6” for “for 9”; format: functional; in short: as §2
[8] = tested on: Hepatitis B virus; test: Antiviral activity against Hepatitis B virus infected in human HepG2.2.15 cells assessed as inhibition of HBeAg secretion at 20 uM supplemented with fresh medium containing compound every 3 days for 6 days and measured on day 9 by ELISA relative to control; format: functional
In short: (§5)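 HepG2.2.15 cells were exposed to compound for up to 9 days. The initial screen used 20 µM for 9 days, with lamivudine (20 µM) as positive control. Follow-up used 10, 20 or 40 µM sampled at days 3, 6 and 9. HBsAg and HBeAg were quantified in culture supernatant by ELISA and compared with a no-drug control. Results are mean ± SD of three experiments.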

[9] = tested on: Hepatitis B virus; test: as §1, with “6” for “9”; format: functional; in short: as §2
[10] = tested on: Hepatitis B virus; test: Antiviral activity against Hepatitis B virus infected in human HepG2.2.15 cells assessed as inhibition of extracellular HBV DNA replication at 40 uM supplemented with fresh medium containing compound every 3 days for 9 days measured post-last dose by FQ-PCR analysis relative to control; format: functional; in short: as §3
[11] = tested on: Hepatitis B virus; test: as §4, with “against lamivudine-resistant” for “against”, “virus harboring L180M/M204V mutant” for “virus”; format: functional; in short: as §2
[12] = Cytotoxicity against human HepG2 cells after 3 days by MTT assay; format: cell-based
In short: (§6)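 HepG2 cells were exposed to compound for 3 or 9 days and viability was read by MTT assay. CC50 is the concentration causing 50% cytotoxicity. Results are mean ± SD of three experiments.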

[13] = tested on: Hepatitis B virus; test: Antiviral activity against lamivudine-resistant Hepatitis B virus harboring L180M/M204V mutant infected in human HepG2.2.15 cells assessed as inhibition of extracellular HBV DNA replication at 40 uM measured on day 3 by FQ-PCR analysis relative to control; format: functional; details: HepG2.2.15, 72 h; in short: as §2
[14] = tested on: Hepatitis B virus; test: Antiviral activity against Hepatitis B virus infected in human HepG2.2.15 cells assessed as inhibition of extracellular HBV DNA replication at 20 uM supplemented with fresh medium containing compound every 3 days for 9 days measured post-last dose by FQ-PCR analysis relative to control; format: functional; in short: as §3
[15] = tested on: Hepatitis B virus; test: as §1, with “intracellular” for “extracellular”; format: functional; in short: as §2
[16] = tested on: Hepatitis B virus; test: Antiviral activity against lamivudine-resistant Hepatitis B virus harboring L180M/M204V mutant infected in human HepG2.2.15 cells assessed as inhibition of extracellular HBV DNA replication at 20 uM measured on day 3 by FQ-PCR analysis relative to control; format: functional; details: HepG2.2.15, 72 h; in short: as §2
[17] = tested on: Hepatitis B virus; test: Antiviral activity against Hepatitis B virus infected in human HepG2.2.15 cells assessed as inhibition of HBsAg secretion at 20 uM supplemented with fresh medium containing compound every 3 days for 6 days and measured on day 9 by ELISA relative to control; format: functional; in short: as §5
[18] = tested on: Hepatitis B virus; test: Antiviral activity against Hepatitis B virus infected in human HepG2.2.15 cells assessed as inhibition of intracellular HBV DNA replication at 20 uM measured on day 3 by FQ-PCR analysis relative to control; format: functional; details: HepG2.2.15, 72 h; in short: as §3
[19] = tested on: Hepatitis B virus; test: Antiviral activity against Hepatitis B virus infected in human HepG2.2.15 cells assessed as inhibition of extracellular HBV DNA replication at 40 uM supplemented with fresh medium containing compound every 3 days for 6 days measured post-last dose by FQ-PCR analysis relative to control; format: functional; in short: as §3
[20] = tested on: Hepatitis B virus; test: as §1, with “intracellular” for “extracellular”, “6” for “9”; format: functional; in short: as §2
[21] = tested on: Hepatitis B virus; test: Antiviral activity against Hepatitis B virus infected in human HepG2.2.15 cells assessed as inhibition of extracellular HBV DNA replication at 10 uM supplemented with fresh medium containing compound every 3 days for 9 days measured post-last dose by FQ-PCR analysis relative to control; format: functional; in short: as §3
[22] = tested on: Hepatitis B virus; test: as §1, with “of intracellular” for “of extracellular”, “at 10” for “at 20”; format: functional; in short: as §2
[23] = tested on: Hepatitis B virus; test: Antiviral activity against lamivudine-resistant Hepatitis B virus harboring L180M/M204V mutant infected in human HepG2.2.15 cells assessed as inhibition of extracellular HBV DNA replication at 10 uM measured on day 3 by FQ-PCR analysis relative to control; format: functional; details: HepG2.2.15, 72 h; in short: as §2
[24] = tested on: Hepatitis B virus; test: Antiviral activity against Hepatitis B virus infected in human HepG2.2.15 cells assessed as inhibition of intracellular HBV DNA replication at 40 uM measured on day 3 by FQ-PCR analysis relative to control; format: functional; details: HepG2.2.15, 72 h; in short: as §3
[25] = tested on: Hepatitis B virus; test: Antiviral activity against Hepatitis B virus infected in human HepG2.2.15 cells assessed as inhibition of intracellular HBV DNA replication at 20 uM supplemented with fresh medium containing compound every 3 days for 9 days measured post-last dose by FQ-PCR analysis relative to control; format: functional; in short: as §3
[26] = tested on: Hepatitis B virus; test: as §1, with “at 40” for “at 20”; format: functional; in short: as §2
[27] = tested on: Hepatitis B virus; test: Antiviral activity against Hepatitis B virus infected in human HepG2.2.15 cells assessed as inhibition of extracellular HBV DNA replication at 20 uM supplemented with fresh medium containing compound every 3 days for 6 days measured post-last dose by FQ-PCR analysis relative to control; format: functional; in short: as §3
[28] = tested on: Hepatitis B virus; test: Antiviral activity against Hepatitis B virus infected in human HepG2.2.15 cells assessed as inhibition of intracellular HBV DNA replication at 10 uM measured on day 3 by FQ-PCR analysis relative to control; format: functional; details: HepG2.2.15, 72 h; in short: as §3
[29] = tested on: HepG2 cells (Homo sapiens); test: Cytotoxicity against human HepG2 cells at 40 uM supplemented with fresh medium containing compound every 3 days for 9 days measured post-last dose
[30] = tested on: HepG2 cells (Homo sapiens); test: as above; remark: listed apart in the source
[31] = tested on: Hepatitis B virus; test: Antiviral activity against lamivudine-resistant Hepatitis B virus harboring L180M/M204V mutant infected in human HepG2.2.15 cells assessed as inhibition of intracellular HBV DNA replication at 10 uM measured on day 3 by FQ-PCR analysis relative to control; format: functional; details: HepG2.2.15, 72 h; in short: as §2
[32] = Cytotoxicity against human HepG2 cells supplemented with fresh medium containing compound every 3 days for 9 days measured post-last dose by MTT assay; format: cell-based; in short: as §6
[33] = tested on: Hepatitis B virus; test: Antiviral activity against Hepatitis B virus infected in human HepG2.2.15 cells assessed as inhibition of extracellular HBV DNA replication at 10 uM supplemented with fresh medium containing compound every 3 days for 6 days measured post-last dose by FQ-PCR analysis relative to control; format: functional; in short: as §3
[34] = tested on: Hepatitis B virus; test: Antiviral activity against Hepatitis B virus infected in human HepG2.2.15 cells assessed as inhibition of extracellular HBV DNA replication at 40 uM measured on day 3 by FQ-PCR analysis relative to control; format: functional; details: HepG2.2.15, 72 h; in short: as §3
[35] = tested on: Hepatitis B virus; test: Antiviral activity against lamivudine-resistant Hepatitis B virus harboring L180M/M204V mutant infected in human HepG2.2.15 cells assessed as inhibition of intracellular HBV DNA replication at 20 uM measured on day 3 by FQ-PCR analysis relative to control; format: functional; details: HepG2.2.15, 72 h; in short: as §2
[36] = tested on: Hepatitis B virus; test: as §1, with “at 10” for “at 20”; format: functional; in short: as §2
[37] = tested on: Hepatitis B virus; test: as §1, with “at 10” for “at 20”, “for 6” for “for 9”; format: functional; in short: as §2
[38] = tested on: Hepatitis B virus; test: as §1, with “at 40” for “at 20”, “for 6” for “for 9”; format: functional; in short: as §2
[39] = tested on: Hepatitis B virus; test: Antiviral activity against Hepatitis B virus infected in human HepG2.2.15 cells assessed as inhibition of intracellular HBV DNA replication at 20 uM supplemented with fresh medium containing compound every 3 days for 6 days measured post-last dose by FQ-PCR analysis relative to control; format: functional; in short: as §3
[40] = tested on: Hepatitis B virus; test: Antiviral activity against Hepatitis B virus infected in human HepG2.2.15 cells assessed as inhibition of intracellular HBV DNA replication at 40 uM supplemented with fresh medium containing compound every 3 days for 6 days measured post-last dose by FQ-PCR analysis relative to control; format: functional
In short: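 HepG2.2.15 cells exposed to 10, 20 or 40 µM for 3, 6 or 9 days; intracellular and extracellular HBV DNA levels measured.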

[41] = tested on: Hepatitis B virus; test: Antiviral activity against Hepatitis B virus infected in human HepG2.2.15 cells assessed as inhibition of extracellular HBV DNA replication at 10 uM measured on day 3 by FQ-PCR analysis relative to control; format: functional; details: HepG2.2.15, 72 h; in short: as §3
[42] = tested on: Hepatitis B virus; test: Antiviral activity against Hepatitis B virus infected in human HepG2.2.15 cells assessed as inhibition of intracellular HBV DNA replication at 40 uM supplemented with fresh medium containing compound every 3 days for 9 days measured post-last dose by FQ-PCR analysis relative to control; format: functional; in short: as §3

## C[C@@]1(F)[C@H](O)[C@@H](CO)O[C@H]1n1nnc2c(Nc3ccc(Cl)cc3F)ncnc21
[1]
  inhibition (INH): 61.4%
[2]
  inhibition (INH): 44.2%
[3]
  inhibition (INH): 76.4%
[4]
  inhibition (INH): 31.8%
[5]
  inhibition at 40 µM: 31.3%
[6]
  inhibition at 20 µM: 24.5%
[7]
  inhibition (INH): 66.3%
[8]
  inhibition (INH): 31.6%
[9]
  inhibition (INH): 49.5%
[10]
  inhibition (INH): 82.5%
[11]
  inhibition (INH): 22.8%
[12]
  CC50 at 72 h: 409 µM
[13]
  inhibition at 40 µM: 45.2%
[14]
  inhibition (INH): 65%
[15]
  inhibition (INH): 65.2%
[16]
  inhibition at 20 µM: 35.6%
[17]
  inhibition (INH): 39.7%
[18]
  inhibition at 20 µM: 28.1%
[19]
  inhibition (INH): 68.9%
[20]
  inhibition (INH): 41.6%
[21]
  inhibition (INH): 36.9%
[22]
  inhibition (INH): 36.6%
[23]
  inhibition at 10 µM: 11%
[24]
  inhibition at 40 µM: 36.8%
[25]
  inhibition (INH): 67.4%
[26]
  inhibition (INH): 83.6%
[27]
  inhibition (INH): 42.6%
[28]
  inhibition at 10 µM: 14%
[29]
  inhibition (INH): 7.7%
[30]
  inhibition (INH): 7.7%
[31]
  inhibition at 10 µM: 5%
[32]
  CC50 at 216 h: 245 µM
[33]
  inhibition (INH): 31.1%
[34]
  inhibition at 40 µM: 34.7%
[35]
  inhibition at 20 µM: 17.5%
[36]
  inhibition (INH): 32.1%
[37]
  inhibition (INH): 27.4%
[38]
  inhibition (INH): 61.1%
[39]
  inhibition (INH): 47%
[40]
  inhibition (INH): 65.2%
[41]
  inhibition at 10 µM: 18.4%
[42]
  inhibition (INH): 80.2%

## C[C@@]1(F)[C@H](O)[C@@H](CO)O[C@H]1n1nnc2c(Nc3ccccc3)ncnc21
[8]
  inhibition (INH): 17.7%
[17]
  inhibition (INH): 14.8%
[32]
  CC50 at 216 h: 501 µM
